# From PubChem BioAssay
# Tb MetRS inh – blocks T. brucei methionyl-tRNA synthetase activity; purified T. brucei MetRS, ATP depletion, Kinase-Glo luminescence; inhibition, % at 11.9 µM; actives 0.4% (n = 360,000);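 active means inhibition above a per-plate cutoff of the control wells' mean inhibition plus 3 SD, cut at about 5.5% in these data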;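 further: 0% = DMSO wells median and 100% = median of wells with control inhibitor compound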
#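 Dosing: 11.9 µM single point; system: parasite MetRS enzyme; technique: luminescence of leftover ATP; times: 15 min enzyme-compound preincubation, 2 h reaction, 10 min detection, 25 °C; replicates: each compound tested once; read-out basis: percent inhibition relative to median high and low control wells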
# MPTP inh – blocks calcium-induced mitochondrial swelling; inhibition, % at 10 µM; actives 1.4% (n = 360,000); AID 602449; isolated mouse mitochondria, Ca2+ swelling absorbance, 30 min;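 active means inhibition of 50% or more, scaled per plate between neutral and stimulator controls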;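 further: 0% = DMSO wells given calcium and 100% = 1 mM EGTA wells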
# EBV gp42 inh – inhibitors of Epstein-Barr virus glycoprotein 42; actives 0.42% (n = 220,000); AID 1085; inhibition, % (tested at 21.74 µM); Q1HVG2; Fluorescence polarization binding assay, mP read-out; in the data active means inhibition above about 50%
# Target sequence (Q1HVG2 whole entry, looked up): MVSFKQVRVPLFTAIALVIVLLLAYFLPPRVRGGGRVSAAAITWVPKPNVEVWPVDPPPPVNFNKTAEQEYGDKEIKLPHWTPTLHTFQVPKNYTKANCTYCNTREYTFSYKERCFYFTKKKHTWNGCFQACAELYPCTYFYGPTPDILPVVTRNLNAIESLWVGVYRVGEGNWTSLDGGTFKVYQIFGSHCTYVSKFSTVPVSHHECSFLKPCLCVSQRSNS
# GRIN3A LBD mod – modulates the human NR3A ligand-binding domain. NR3A LBD differential scanning fluorimetry, Tm shift; 0% = protein alone, 100% = glycine-bound protein. Tm shift relative to glycine control, % at 25 µM. actives 2.5% (n = 340,000). AID 1259313;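 active means melting temperature shift of at least 10% of the positive control shift, at one fixed dose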
# WT yeast gro inh – growth inhibition of WT yeast, mitochondrial fusion screen; mitochondrial fusion phenotypic screen, WT strain; inhibition, % at 10 µM; actives 2.1% (n = 190,000); AID 1362; in the data active means inhibition above about 58%; tested in S. cerevisiae
# CHOP inh – CHOP inhibition in unfolded protein response | CHO-K1 CHOP-promoter luciferase, tunicamycin-induced, 15-18 h | inhibition, % at 10 µM | actives 3.8% (n = 220,000) | AID 2732;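 active means compounds that reduced the stress-induced luciferase reporter signal by more than about 70% of percent inhibition, limit read from the data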;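 further: 0% = tunicamycin plus vehicle and 100% = wells without tunicamycin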
# * = called active by the depositor; . = no result given. Most compounds without a hit are left out; they make up all but 6.4% or so of the library.
SMILES,Tb MetRS inh,MPTP inh,EBV gp42 inh,GRIN3A LBD mod,WT yeast gro inh,CHOP inh
Cc1cc(C)n(-c2ccc(C(=O)Nc3ccc(S(=O)(=O)NCc4ccco4)cc3)cc2)n1,1,-2,-10,17*,17,.
N#CCN1C(=O)C(=O)N(Cc2cccc(Cl)c2)C1=O,1,0,.,0,.,.
Cc1oc(-c2ccc(Cl)cc2)nc1CS(=O)CC(=O)NCCCN1CCOCC1 (stereo not given),0,0,.,3,.,.
COc1ccc(Nc2nc(NC(C)(C)C)nc(N3CCCC3)n2)c(OC)c1,-1,2,-6,-1,84*,84*
CNc1ccccc(C(=O)/C=C/c2ccccc2OC)c1=O,1,1,5,-1,-20,88*
COc1cc(C2C(C#N)=C(N)OC3=C2C(=O)CCC3)c([N+](=O)[O-])cc1OC (stereo not given),0,2,83*,2,10,-7
C/C(=N/NC(=O)c1cccs1)c1c(C)[nH]n(-c2nc3ccccc3s2)c1=O,-6,1,18,-11,57,-6
CCC1Oc2ccc(C)cc2N(CC(=O)N(Cc2cccnc2)Cc2cccc(F)c2)C1=O (stereo not given),0,1,-11,-1,-11,-18
O=C(CC1SC(=NCCc2ccccc2)N(/N=C/c2cccs2)C1=O)Nc1ccc(Cl)cc1 (stereo not given),0,-12,-15,21*,52,11
c1ccc(N(c2ccccc2)c2nc(N3CCCC3)nc(-n3ccnc3)n2)cc1,0,10,11,2,78*,49
CCN(CC)S(=O)(=O)c1ccc(C(=O)Nc2cc3oc4ccccc4c3cc2OC)cc1,-1,2,-12,11*,-13,9
COc1ccc(-c2nnc3ccc(SCC(=O)Nc4nc5ccc(C)cc5s4)nn23)cc1OC,0,-2,8,14*,7,33
COc1ccc(C(=O)CCc2ccccc2)c(O)c1,0,1,.,1,.,.
CCN(CC)CCN1C(=O)c2cccc3cc(N)cc(c23)C1=O,-1,0,101*,-1,.,12
O=C1OC(c2ccc(F)cc2)=N/C1=C\c1ccc(Br)o1,-1,-1,-20,-1,-3,73*
Cc1cc(-c2nnc(SCC(=O)Nc3ccc(Br)cc3F)n2N)n[nH]1,0,-3,.,-2,.,.
CC(Sc1nc2ccccc2n1C)C(=O)NC(c1ccccc1)c1ccccc1 (stereo not given),0,2,-13,1,59*,6
COc1ccc(NC(=S)N2CCN(C(c3ccccc3)c3ccccc3)CC2)c(OC)c1,-1,-2,2,-1,69*,-2
COc1ccc(CN2CCNC(=O)C2CC(=O)N(C)CC2CCOCC2)c(F)c1 (stereo not given),0,-2,.,7,.,.
Cc1cc(/C=C2\C(=N)N3C(SCc4ccccc4)=NSC3=NC2=O)c(C)n1Cc1ccccc1,-1,16,-53,14*,-5,88*
c1ccc(-c2nc3nonc3nc2-c2ccccc2)cc1,1,1,1,2,47,85*
CCCCCCn1c(=O)[nH]c2nc3cc(N)c(C)cc3nc2c1=O,0,21,148*,-2,-4,101*
CC1(OC(=O)C2CCCC2)C(=O)C=C2C=C(c3ccsc3)N(CCc3c[nH]c4ccccc34)C=C2C1=O (stereo not given),0,1,0,-1,.,15
CCc1sc(N(C(=O)Cc2ccccc2)c2ccccc2F)nc1-c1ccc(C)cc1,-1,4,-4,-2,7,10
CCCC(=O)NC(c1ccc(C)cc1)c1ccc2cccnc2c1O (stereo not given),0,1,.,-1,.,.
SMILES,Tb MetRS inh,MPTP inh,EBV gp42 inh,GRIN3A LBD mod,WT yeast gro inh,CHOP inh
C=CCSC1=N/C(=C\c2ccc(C)o2)C(=O)S1,-1,1,-12,1,5,72*
COc1ccc(C(=O)Nc2nnc(SCC(=O)Nc3ccc(NC(C)=O)cc3)s2)c(OC)c1,0,2,.,20*,.,.
O=C(CCCN1C(=O)/C(=C/c2ccccc2Cl)SC1=S)Nc1ccccn1,0,0,-27,1,4,91*
Cc1ccccc1NCC(=O)N/N=C/c1c(C)c(C(=O)c2ccc(Cl)cc2)n2ccccc12,1,1,-51,12*,0,2
O=C(O)c1ccccc1-c1ccccc1C(=O)NNc1ccccc1,-1,1,-14,14*,18,-9
CCOC(=O)N1CCN(c2nc(-c3cccc(OC)c3)cc(C(F)(F)F)n2)CC1,0,1,1,4,13,60
Clc1cccc(NCc2nnc(SCc3ccccc3Cl)o2)c1,0,0,1,-5,-33,68
Cc1ccc(Cn2ccc(NC(=O)CCSc3nc(-c4ccco4)cc(C(F)(F)F)n3)n2)cc1,1,-3,-2,-1,9,90*
N#Cc1ccccc1NC(=O)CC1CCCCC1,0,0,-3,-3,7,8
